Substitutions are numbered along the chain they refer to.
Experiments:
Conditions in all cases: stereoisomer not certain
O14A2 I133V = tested on: T1, O14A2 I133V
T1 sequence (whole entry): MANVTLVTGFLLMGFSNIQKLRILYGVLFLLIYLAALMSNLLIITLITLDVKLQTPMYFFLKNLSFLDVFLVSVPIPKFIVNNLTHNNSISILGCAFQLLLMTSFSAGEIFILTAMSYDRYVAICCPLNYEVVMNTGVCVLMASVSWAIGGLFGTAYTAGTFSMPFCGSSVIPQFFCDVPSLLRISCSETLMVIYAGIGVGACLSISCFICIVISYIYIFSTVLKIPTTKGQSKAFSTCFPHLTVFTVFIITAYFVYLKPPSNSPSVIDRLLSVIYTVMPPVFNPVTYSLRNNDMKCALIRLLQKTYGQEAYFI
How it was run: (§1)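 Each receptor–molecule pair is labelled responsive or non-responsive (inactive) according to whether the original authors judged the measured signal statistically different from baseline. The data were taken from the main text and supplementary material of published papers and checked for typos and inconsistencies. Assay methods differed by source, with transient luciferase assays in mammalian cell lines being common.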

O14CZ = tested on: T2, O14CZ
T2 sequence (whole entry): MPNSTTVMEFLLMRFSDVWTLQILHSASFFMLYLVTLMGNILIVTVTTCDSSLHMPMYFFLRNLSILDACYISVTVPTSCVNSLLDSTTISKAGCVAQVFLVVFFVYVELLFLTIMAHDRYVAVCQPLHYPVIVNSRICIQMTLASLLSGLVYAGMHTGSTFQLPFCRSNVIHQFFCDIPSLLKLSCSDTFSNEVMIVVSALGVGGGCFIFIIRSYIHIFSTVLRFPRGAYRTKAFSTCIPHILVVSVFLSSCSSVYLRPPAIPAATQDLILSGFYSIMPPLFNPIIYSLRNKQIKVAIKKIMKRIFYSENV
How it was run: as §1

O14I1 V36A D50N Y216C = tested on: T3, O14I1 V36A D50N Y216C
T3 sequence (whole entry): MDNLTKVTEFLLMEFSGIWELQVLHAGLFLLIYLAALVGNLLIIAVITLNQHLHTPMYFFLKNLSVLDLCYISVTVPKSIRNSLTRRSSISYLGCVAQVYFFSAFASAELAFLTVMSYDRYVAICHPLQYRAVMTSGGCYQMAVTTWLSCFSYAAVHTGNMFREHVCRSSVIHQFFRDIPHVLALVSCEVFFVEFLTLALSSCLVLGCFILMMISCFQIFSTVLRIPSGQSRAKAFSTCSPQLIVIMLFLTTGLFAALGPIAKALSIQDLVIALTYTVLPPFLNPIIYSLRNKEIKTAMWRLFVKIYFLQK
How it was run: as §1

O14J1 N3Y = tested on: T4, O14J1 N3Y
T4 sequence (whole entry): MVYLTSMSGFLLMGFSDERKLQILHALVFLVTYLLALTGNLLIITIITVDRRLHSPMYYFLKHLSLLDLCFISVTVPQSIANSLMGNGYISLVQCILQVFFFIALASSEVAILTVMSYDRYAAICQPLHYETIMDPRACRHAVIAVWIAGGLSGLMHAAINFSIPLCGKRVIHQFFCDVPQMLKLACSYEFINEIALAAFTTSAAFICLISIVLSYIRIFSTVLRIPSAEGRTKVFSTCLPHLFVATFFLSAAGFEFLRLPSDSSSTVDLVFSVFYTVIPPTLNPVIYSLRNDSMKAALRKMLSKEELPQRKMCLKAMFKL
How it was run: as §1

O14K1 D119Y = tested on: T5, O14K1 D119Y
T5 sequence (whole entry): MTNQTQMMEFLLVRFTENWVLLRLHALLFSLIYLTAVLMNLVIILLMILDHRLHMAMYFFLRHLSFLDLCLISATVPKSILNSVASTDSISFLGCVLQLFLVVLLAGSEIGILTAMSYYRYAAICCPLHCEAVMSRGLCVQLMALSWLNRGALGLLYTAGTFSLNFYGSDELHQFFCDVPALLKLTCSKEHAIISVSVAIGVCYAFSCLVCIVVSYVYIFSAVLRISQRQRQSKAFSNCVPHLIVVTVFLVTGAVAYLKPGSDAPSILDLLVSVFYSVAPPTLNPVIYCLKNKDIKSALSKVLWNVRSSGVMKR
How it was run: as §1

O2A25 = tested on: T6, O2A25
T6 sequence (whole entry): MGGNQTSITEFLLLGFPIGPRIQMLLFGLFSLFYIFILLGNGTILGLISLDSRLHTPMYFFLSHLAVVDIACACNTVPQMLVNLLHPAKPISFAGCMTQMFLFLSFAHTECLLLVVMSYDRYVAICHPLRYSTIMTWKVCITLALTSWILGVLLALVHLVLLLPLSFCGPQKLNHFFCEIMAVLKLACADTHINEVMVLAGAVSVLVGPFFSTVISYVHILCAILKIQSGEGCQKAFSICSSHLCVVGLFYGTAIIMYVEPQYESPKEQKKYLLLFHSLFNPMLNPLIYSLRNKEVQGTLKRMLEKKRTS
How it was run: as §1

O2AE1 = tested on: T7, O2AE1
T7 sequence (whole entry): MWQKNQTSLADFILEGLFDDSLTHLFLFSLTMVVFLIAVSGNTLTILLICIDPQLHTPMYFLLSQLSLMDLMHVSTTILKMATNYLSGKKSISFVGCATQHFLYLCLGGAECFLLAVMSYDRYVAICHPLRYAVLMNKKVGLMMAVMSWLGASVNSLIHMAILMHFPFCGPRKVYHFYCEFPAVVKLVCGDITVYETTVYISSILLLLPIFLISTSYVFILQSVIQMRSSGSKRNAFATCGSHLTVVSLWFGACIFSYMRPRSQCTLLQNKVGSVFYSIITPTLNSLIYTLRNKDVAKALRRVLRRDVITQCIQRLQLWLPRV
How it was run: as §1

O2AJ1 = tested on: T8, O2AJ1
T8 sequence (whole entry): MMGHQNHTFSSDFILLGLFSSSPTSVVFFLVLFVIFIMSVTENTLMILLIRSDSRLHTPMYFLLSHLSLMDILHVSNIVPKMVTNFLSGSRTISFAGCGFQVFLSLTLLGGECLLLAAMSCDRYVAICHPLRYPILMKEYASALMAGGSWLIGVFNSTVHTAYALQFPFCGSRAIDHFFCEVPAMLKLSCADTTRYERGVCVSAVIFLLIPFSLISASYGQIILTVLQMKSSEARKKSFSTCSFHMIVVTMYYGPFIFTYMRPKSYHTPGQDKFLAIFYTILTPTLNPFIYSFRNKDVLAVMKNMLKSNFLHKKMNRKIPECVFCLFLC
How it was run: as §1

O2AK2 S99N = tested on: T9, O2AK2 S99N
T9 sequence (whole entry): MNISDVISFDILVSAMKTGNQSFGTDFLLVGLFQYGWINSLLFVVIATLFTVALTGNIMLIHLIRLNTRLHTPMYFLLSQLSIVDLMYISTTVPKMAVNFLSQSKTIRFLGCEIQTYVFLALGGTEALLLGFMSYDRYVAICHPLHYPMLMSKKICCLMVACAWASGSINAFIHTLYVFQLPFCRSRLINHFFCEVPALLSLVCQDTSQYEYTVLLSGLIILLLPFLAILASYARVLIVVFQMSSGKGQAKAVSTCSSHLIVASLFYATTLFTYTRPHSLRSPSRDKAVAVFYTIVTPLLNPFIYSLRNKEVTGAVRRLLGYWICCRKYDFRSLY
How it was run: as §1

O2T11 = tested on: T10, O2T11
T10 sequence (whole entry): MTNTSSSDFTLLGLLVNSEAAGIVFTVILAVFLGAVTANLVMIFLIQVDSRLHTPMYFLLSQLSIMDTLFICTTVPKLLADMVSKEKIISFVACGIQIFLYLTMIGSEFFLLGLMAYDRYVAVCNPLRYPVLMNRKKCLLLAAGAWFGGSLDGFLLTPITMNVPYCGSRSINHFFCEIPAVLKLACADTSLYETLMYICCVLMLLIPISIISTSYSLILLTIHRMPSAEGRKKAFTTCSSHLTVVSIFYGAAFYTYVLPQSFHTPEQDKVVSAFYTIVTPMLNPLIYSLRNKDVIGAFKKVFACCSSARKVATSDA
How it was run: as §1

O2T27 L36V V134D = tested on: T11, O2T27 L36V V134D
T11 sequence (whole entry): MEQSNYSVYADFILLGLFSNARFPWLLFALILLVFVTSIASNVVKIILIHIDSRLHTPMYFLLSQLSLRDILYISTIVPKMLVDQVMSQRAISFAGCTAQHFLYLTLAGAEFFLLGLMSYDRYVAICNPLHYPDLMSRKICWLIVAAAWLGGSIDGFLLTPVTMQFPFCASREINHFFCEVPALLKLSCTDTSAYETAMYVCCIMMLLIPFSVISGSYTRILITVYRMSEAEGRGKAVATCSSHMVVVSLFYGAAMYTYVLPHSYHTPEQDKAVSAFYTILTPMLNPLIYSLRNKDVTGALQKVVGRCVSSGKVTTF
How it was run: as §1

O2T29 Q24R = tested on: T12, O2T29 Q24R
T12 sequence (whole entry): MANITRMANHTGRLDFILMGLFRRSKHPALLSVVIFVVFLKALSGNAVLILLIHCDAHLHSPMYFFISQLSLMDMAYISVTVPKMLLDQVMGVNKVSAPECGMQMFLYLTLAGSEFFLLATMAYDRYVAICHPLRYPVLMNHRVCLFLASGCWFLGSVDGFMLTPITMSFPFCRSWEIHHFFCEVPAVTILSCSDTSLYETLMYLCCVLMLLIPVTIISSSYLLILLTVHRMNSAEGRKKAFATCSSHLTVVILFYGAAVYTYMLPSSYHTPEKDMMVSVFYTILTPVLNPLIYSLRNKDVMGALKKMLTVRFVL
How it was run: as §1

O2T33 A169V = tested on: T13, O2T33 A169V
T13 sequence (whole entry): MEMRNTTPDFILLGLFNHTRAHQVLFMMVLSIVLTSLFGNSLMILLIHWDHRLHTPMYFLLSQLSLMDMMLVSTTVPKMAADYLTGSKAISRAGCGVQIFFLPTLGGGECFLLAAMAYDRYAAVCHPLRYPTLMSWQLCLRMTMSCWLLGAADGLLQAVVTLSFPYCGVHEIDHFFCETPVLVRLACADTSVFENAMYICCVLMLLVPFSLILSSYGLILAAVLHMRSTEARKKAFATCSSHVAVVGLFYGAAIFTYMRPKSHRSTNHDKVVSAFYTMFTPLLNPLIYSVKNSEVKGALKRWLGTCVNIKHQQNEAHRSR
How it was run: as §1

O2T33 G297E I309L = tested on: T14, O2T33 G297E I309L
T14 sequence (whole entry): T13 sequence (whole entry) with V169A, G297E, I309L
How it was run: as §1

O2T34 Q6P R267P = tested on: T15, O2T34 Q6P R267P
T15 sequence (whole entry): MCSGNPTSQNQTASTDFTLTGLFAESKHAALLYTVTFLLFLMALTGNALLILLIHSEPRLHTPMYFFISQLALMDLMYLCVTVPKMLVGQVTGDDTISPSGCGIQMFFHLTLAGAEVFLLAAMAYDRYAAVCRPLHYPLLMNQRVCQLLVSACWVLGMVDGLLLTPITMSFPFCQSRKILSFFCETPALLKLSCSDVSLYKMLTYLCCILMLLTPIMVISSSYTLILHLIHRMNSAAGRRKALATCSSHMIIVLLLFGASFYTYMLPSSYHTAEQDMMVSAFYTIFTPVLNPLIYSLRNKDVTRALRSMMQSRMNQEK
How it was run: as §1

O2T34 R267P = tested on: T16, O2T34 R267P
T16 sequence (whole entry): T15 sequence (whole entry) with P6Q
How it was run: as §1

O4A47 = tested on: T17, O4A47
T17 sequence (whole entry): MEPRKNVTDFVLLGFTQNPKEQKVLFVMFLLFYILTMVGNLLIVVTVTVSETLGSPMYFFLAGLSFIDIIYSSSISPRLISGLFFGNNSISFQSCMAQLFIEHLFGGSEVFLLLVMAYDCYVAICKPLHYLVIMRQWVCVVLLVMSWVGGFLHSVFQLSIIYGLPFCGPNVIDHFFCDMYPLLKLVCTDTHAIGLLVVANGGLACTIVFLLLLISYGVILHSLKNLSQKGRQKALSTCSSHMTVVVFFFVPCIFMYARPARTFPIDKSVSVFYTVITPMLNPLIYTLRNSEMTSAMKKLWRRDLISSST
How it was run: as §1

O4C46 S240F C252Y K288R = tested on: O4C46 S240F C252Y K288R
How it was run: as §1

O4F15 A272T = tested on: T18, O4F15 A272T
T18 sequence (whole entry): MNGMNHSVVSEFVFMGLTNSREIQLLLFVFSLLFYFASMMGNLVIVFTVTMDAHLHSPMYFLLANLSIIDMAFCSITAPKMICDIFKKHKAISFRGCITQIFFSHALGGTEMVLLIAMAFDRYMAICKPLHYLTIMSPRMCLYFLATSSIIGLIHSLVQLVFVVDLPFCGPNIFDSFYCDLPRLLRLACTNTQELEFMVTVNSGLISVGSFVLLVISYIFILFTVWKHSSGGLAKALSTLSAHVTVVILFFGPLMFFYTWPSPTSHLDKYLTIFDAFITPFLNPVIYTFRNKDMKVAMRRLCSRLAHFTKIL
How it was run: as §1

O1440 = tested on: T19, O1440
T19 sequence (whole entry): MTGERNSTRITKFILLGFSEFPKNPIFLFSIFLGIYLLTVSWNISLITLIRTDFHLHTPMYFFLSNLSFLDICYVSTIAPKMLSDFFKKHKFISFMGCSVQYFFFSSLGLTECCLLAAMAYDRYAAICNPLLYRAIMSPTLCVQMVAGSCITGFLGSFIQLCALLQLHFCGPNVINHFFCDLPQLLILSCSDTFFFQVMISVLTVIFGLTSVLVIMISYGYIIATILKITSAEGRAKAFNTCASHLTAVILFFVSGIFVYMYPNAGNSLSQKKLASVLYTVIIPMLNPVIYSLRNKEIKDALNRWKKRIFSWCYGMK
How it was run: as §1

Measured: odorant receptor agonist call

CCCC(S)CCOC(C)=O (centres undefined)
not listed: O1440
inactive: all other assays above

O=C1CCCCCCCCC1
inactive: O1440

CCC1OC(C)=C(O)C1=O (centres undefined)
not listed: O1440
inactive: all other assays above

CC1=NC(C)C(C)S1 (centres undefined)
not listed: O1440
inactive: all other assays above

O=C1C=CCCCCCCCCCCCCO1
active: O1440

CC1CCCCCCCCCCCC(=O)C1 (centres undefined)
active: O1440

CCCCCCCC(=O)CCCCCCC
inactive: O1440

CCC1OC(=O)C(O)=C1C (centres undefined)
not listed: O1440
inactive: all other assays above

CC1C(C)(C)C2=C(C(=O)CCC2)C1(C)C (centres undefined)
active: O1440

O=C1CCCCCCCCCCCCCC1
active: O1440

C1CCCCCCCCCCCCCC1
inactive: O1440

O=C1CCCC=CCCCCCCCCCC1
active: O1440

From the M2OR odorant receptor database
